Laboratory results reported in ChEMBL document CHEMBL1122064, “Synthesis and biological evaluation of 17-[131I]iodo-9-telluraheptadecanoic acid, a potential imaging agent” (J Med Chem, 1982).

How the values were obtained:
[1] = system: Rattus norvegicus; test: Distribution of radioactivity in liver of Fischer 344 female rat after 6 hr of intravenous administration; format: ADME, organism-based; details: in vivo
Method in brief: (§1)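 Female Fischer 344 rats, 10-12 weeks old, 170-200 g, fed ad libitum. The 131I-labelled fatty acid was dissolved in absolute ethanol, added dropwise to stirred 6% bovine serum albumin at 40 °C (final ethanol 10%), filtered, and injected into a lateral tail vein under ether anaesthesia. Organs were excised, rinsed, blotted and weighed, then counted by Ge(Li) analyzer as percent injected dose/g.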

[2] = system: Rattus norvegicus; test: Distribution of radioactivity in Thyroid of Fischer 344 female rat after 60 min of intravenous administration; format: ADME, organism-based; details: in vivo, 1 h
Method in brief: (§2)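 Female Fischer 344 rats (10-12 weeks, 170-200 g) with food and water ad libitum. The 131I-labelled fatty acid was taken up in ethanol, added dropwise to stirred 6% BSA at 40 °C (final ethanol 10%), filtered, and injected into a lateral tail vein under ether. Rats were CO2-anaesthetised and killed; organs were excised, rinsed, blotted, weighed and Ge(Li)-counted. Results are mean (range) % injected dose/g.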

[3] = system: Rattus norvegicus; test: Distribution of radioactivity in blood of Fischer 344 female rat after 4 days of intravenous administration; format: ADME, organism-based; details: in vivo, 96 h; method in brief: as §2
[4] = system: Rattus norvegicus; test: Distribution of radioactivity in kidneys of Fischer 344 female rat after 60 min of intravenous administration; format: ADME, organism-based, Kidney; details: in vivo, 1 h
[5] = system: Rattus norvegicus; test: Distribution of radioactivity in blood of Fischer 344 female rat after 60 min of intravenous administration; format: ADME, organism-based; details: in vivo, 1 h
[6] = system: Rattus norvegicus; test: Distribution of radioactivity in heart of Fischer 344 female rat after 30 min of intravenous administration; format: ADME, organism-based; details: in vivo, 0.5 h
[7] = system: Rattus norvegicus; test: Distribution of radioactivity in blood of Fischer 344 female rat after 24 hr of intravenous administration; format: ADME, organism-based; details: in vivo; method in brief: as §2
[8] = system: Rattus norvegicus; test: Distribution of radioactivity in blood of Fischer 344 female rat after 6 hr of intravenous administration; format: ADME, organism-based; details: in vivo; method in brief: as §2
[9] = system: Rattus norvegicus; test: Distribution of radioactivity in blood of Fischer 344 female rat after 2 min of intravenous administration; format: ADME, organism-based; details: in vivo; method in brief: as §2
[10] = system: Rattus norvegicus; test: Distribution of radioactivity in lungs of Fischer 344 female rat after 60 min of intravenous administration; format: ADME, organism-based, Lung; details: in vivo, 1 h
Method in brief: (§3)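 Female Fischer 344 rats, 10-12 weeks, 170-200 g, fed ad libitum. The labelled fatty acid was given in 6% bovine serum albumin via a lateral tail vein under ether anaesthesia. Rats were killed by CO2 anaesthesia and cervical fracture; organs were excised, rinsed, blotted, weighed and counted by Ge(Li) analyzer. Results are mean percent injected dose/g with range.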

[11] = system: Rattus norvegicus; test: Distribution of radioactivity in brain of Fischer 344 female rat after 2 min of intravenous administration; format: ADME, organism-based; details: in vivo; method in brief: as §2
[12] = system: Rattus norvegicus; test: Distribution of radioactivity in blood of Fischer 344 female rat after 2 hr of intravenous administration; format: ADME, organism-based; details: in vivo; method in brief: as §2
[13] = system: Rattus norvegicus; test: Distribution of radioactivity in kidneys of Fischer 344 female rat after 24 hr of intravenous administration; format: ADME, organism-based, Kidney; details: in vivo; method in brief: as §2
[14] = system: Rattus norvegicus; test: Distribution of radioactivity in liver of Fischer 344 female rat after 2 min of intravenous administration; format: ADME, organism-based; details: in vivo; method in brief: as §1
[15] = system: Rattus norvegicus; test: Distribution of radioactivity in Thyroid of Fischer 344 female rat after 6 hr of intravenous administration; format: ADME, organism-based; details: in vivo; method in brief: as §2
[16] = system: Rattus norvegicus; test: Distribution of radioactivity in kidneys of Fischer 344 female rat after 6 hr of intravenous administration; format: ADME, organism-based, Kidney; details: in vivo; method in brief: as §2
[17] = system: Rattus norvegicus; test: Distribution of radioactivity in liver of Fischer 344 female rat after 10 min of intravenous administration; format: ADME, organism-based; details: in vivo; method in brief: as §2
[18] = system: Rattus norvegicus; test: Distribution of radioactivity in lungs of Fischer 344 female rat after 2 min of intravenous administration; format: ADME, organism-based, Lung; details: in vivo; method in brief: as §1
[19] = system: Rattus norvegicus; test: Distribution of radioactivity in Thyroid of Fischer 344 female rat after 24 hr of intravenous administration; format: ADME, organism-based; details: in vivo; method in brief: as §2
[20] = system: Rattus norvegicus; test: Distribution of radioactivity in lungs of Fischer 344 female rat after 10 min of intravenous administration; format: ADME, organism-based, Lung; details: in vivo; method in brief: as §1
[21] = system: Rattus norvegicus; test: Distribution of radioactivity in kidneys of Fischer 344 female rat after 10 min of intravenous administration; format: ADME, organism-based, Kidney; details: in vivo; method in brief: as §2
[22] = system: Rattus norvegicus; test: Distribution of radioactivity in Thyroid of Fischer 344 female rat after 30 min of intravenous administration; format: ADME, organism-based; details: in vivo, 0.5 h; method in brief: as §2
[23] = system: Rattus norvegicus; test: Distribution of radioactivity in liver of Fischer 344 female rat after 4 of days intravenous administration; format: ADME, organism-based; details: in vivo; method in brief: as §1
[24] = system: Rattus norvegicus; test: Distribution of radioactivity in heart of Fischer 344 female rat after 2 min of intravenous administration; format: ADME, organism-based; details: in vivo; method in brief: as §2
[25] = system: Rattus norvegicus; test: Distribution of radioactivity in heart of Fischer 344 female rat after 2 hr of intravenous administration; format: ADME, organism-based; details: in vivo; method in brief: as §2
[26] = system: Rattus norvegicus; test: Distribution of radioactivity in liver of Fischer 344 female rat after 24 hr of intravenous administration; format: ADME, organism-based; details: in vivo; method in brief: as §1
[27] = system: Rattus norvegicus; test: Distribution of radioactivity in Thyroid of Fischer 344 female rat after 2 min of intravenous administration; format: ADME, organism-based; details: in vivo; method in brief: as §2
[28] = system: Rattus norvegicus; test: Distribution of radioactivity in blood of Fischer 344 female rat after 30 min of intravenous administration; format: ADME, organism-based; details: in vivo, 0.5 h
[29] = system: Rattus norvegicus; test: Distribution of radioactivity in liver of Fischer 344 female rat after 2 hr of intravenous administration; format: ADME, organism-based; details: in vivo; method in brief: as §2
[30] = system: Rattus norvegicus; test: Distribution of radioactivity in liver of Fischer 344 female rat after 60 min of intravenous administration; format: ADME, organism-based; details: in vivo, 1 h; method in brief: as §3
[31] = system: Rattus norvegicus; test: Distribution of radioactivity in kidneys of Fischer 344 female rat after 2 min of intravenous administration; format: ADME, organism-based, Kidney; details: in vivo; method in brief: as §2
[32] = system: Rattus norvegicus; test: Distribution of radioactivity in brain of Fischer 344 female rat after 2 hr of intravenous administration; format: ADME, organism-based; details: in vivo; method in brief: as §2

O=C(O)CCCCCCCC[Te]CCCCCCCC[131I]
Distribution of radioactivity [1]: 0.51 dose g-1
Distribution of radioactivity [2]: 74.7 dose g-1
Distribution of radioactivity [3]: 0.02 dose g-1
Distribution of radioactivity [4]: 0.68 dose g-1
Distribution of radioactivity [5]: 0.64 dose g-1
Distribution of radioactivity [6]: 1.78 dose g-1
Distribution of radioactivity [7]: 0.08 dose g-1
Distribution of radioactivity [8]: 0.44 dose g-1
Distribution of radioactivity [9]: 1.28 dose g-1
Distribution of radioactivity [10]: 0.75 dose g-1
Distribution of radioactivity [11]: 0.17 dose g-1
Distribution of radioactivity [12]: 0.61 dose g-1
Distribution of radioactivity [13]: 0.08 dose g-1
Distribution of radioactivity [14]: 3.71 dose g-1
Distribution of radioactivity [15]: 184 dose g-1
Distribution of radioactivity [16]: 0.36 dose g-1
Distribution of radioactivity [17]: 3.23 dose g-1
Distribution of radioactivity [18]: 1.4 dose g-1
Distribution of radioactivity [19]: 475 dose g-1
Distribution of radioactivity [20]: 1.11 dose g-1
Distribution of radioactivity [21]: 1.14 dose g-1
Distribution of radioactivity [22]: 41.9 dose g-1
Distribution of radioactivity [23]: 0.02 dose g-1
Distribution of radioactivity [24]: 2.39 dose g-1
Distribution of radioactivity [25]: 1.33 dose g-1
Distribution of radioactivity [26]: 0.13 dose g-1
Distribution of radioactivity [27]: 6.27 dose g-1
Distribution of radioactivity [28]: 0.72 dose g-1
Distribution of radioactivity [29]: 1.02 dose g-1
Distribution of radioactivity [30]: 1.16 dose g-1
Distribution of radioactivity [31]: 1.36 dose g-1
Distribution of radioactivity [32]: 0.04 dose g-1
